The text below walks through data of ChEMBL document CHEMBL3232997, “Synthesis and biological evaluation of a series of benzoxazole/benzothiazole-containing 2,3-dihydrobenzo[b][1,4]dioxine derivatives as potential antidepressants” (Bioorg Med Chem Lett, 2014).

SMILES strings stand for the structures. Active and inactive are the calls of the source. The rule behind the calls is not given here.

The subject of data set [1] is Mus musculus. The data set is described as follows: Antidepressant activity in Kunming mouse assessed as decrease in immobility time at 40 mg/kg, po by tail suspension test. In kind it is functional, organism-based. On the set-up: dose 40 mg/kg.
The subject of data set [2] is Mus musculus. The data set is described as follows: Antidepressant activity in Kunming mouse assessed as decrease in immobility time at 40 mg/kg, po by forced swimming test. In kind it is functional, organism-based. Set-up: dose 40 mg/kg.
The target in data set [3] is T1, 5-hydroxytryptamine receptor 1A (Rattus norvegicus, UniProt P19327).
T1 sequence (P19327 whole entry): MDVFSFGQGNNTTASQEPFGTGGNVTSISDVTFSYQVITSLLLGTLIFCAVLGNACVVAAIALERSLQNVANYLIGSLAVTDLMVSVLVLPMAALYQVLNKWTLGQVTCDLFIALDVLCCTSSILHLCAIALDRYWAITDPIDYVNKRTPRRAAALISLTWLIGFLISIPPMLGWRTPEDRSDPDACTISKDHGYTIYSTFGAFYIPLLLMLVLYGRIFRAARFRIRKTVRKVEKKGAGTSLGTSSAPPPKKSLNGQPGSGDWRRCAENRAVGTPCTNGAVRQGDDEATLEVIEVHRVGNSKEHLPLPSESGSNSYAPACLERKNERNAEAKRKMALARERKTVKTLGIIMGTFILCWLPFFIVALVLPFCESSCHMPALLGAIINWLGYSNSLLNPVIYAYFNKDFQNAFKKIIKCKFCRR
As to the kind of experiment: Displacement of [3H]8-OH-DPAT from rat cerebral cortex 5-HT1A receptor after 30 mins by liquid scintillation counting. In kind it is tissue-based. Summed up: (§1)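 Competition binding on rat cerebral cortex homogenates. 5-HT1A was labelled with [3H]-8-hydroxy-2-(di-n-propylamino)tetralin and 5-HT2A with [3H]ketanserine. The method followed a previously reported procedure. Ki values are reported as mean ± SEM.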
For orientation: Displacement assays read how much labelled ligand stays bound in the presence of the test substance.

The target in data set [4] is 5-hydroxytryptamine receptor 2A (Rattus norvegicus, UniProt P14842). As to the kind of experiment: Displacement of [3H]-ketanserin from rat cerebral cortex 5-HT2A receptor after 30 mins by liquid scintillation counting. In kind it is tissue-based. An outline of the steps:
as §1

For data set [5], the system named is Mus musculus. As to the kind of experiment: Toxicity in Kunming mouse assessed as locomotor activity at 10 mg/kg, po measured for 10 mins (reference value: 1165 +/- 263 cm). In kind it is organism-based. On the set-up: dose 10 mg/kg, route oral. The note with it: in vivo. An outline of the steps: (§2)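 Mice were given test compound orally, with a vehicle-treated group as control. Locomotor activity was recorded for 10 min and reported as distance travelled (cm). Values are mean ± SEM, n = 10 per group. The test was used to rule out false positives in the swim and tail-suspension tests.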

The subject of data set [6] is Mus musculus. The data set is described as follows: Toxicity in Kunming mouse assessed as locomotor activity at 100 mg/kg, po measured for 10 mins (reference value: 1165 +/- 263 cm). Type of data set: organism-based. Set-up: dose 100 mg/kg, route oral. The conditions noted are these: in vivo. An outline of the steps: as §2
Data set [7] concerns Mus musculus. The data set is described as follows: Toxicity in Kunming mouse assessed as locomotor activity at 40 mg/kg, po measured for 10 mins (reference value: 1165 +/- 263 cm). In kind it is organism-based. On the set-up: dose 40 mg/kg, route oral. The conditions noted are these: in vivo. Summed up: as §2
Data set [8] relates to Mus musculus. The data set is described as follows: Antidepressant activity in po dosed Kunming mouse assessed as decrease in immobility time by forced swimming test. In kind it is functional.

As a reminder, the Ki is a measure of affinity in units of concentration, obtained from inhibition or displacement. In general, ED50 refers to the dose that gives a 50% effect, or the effect in half of the subjects.

5-hydroxytryptamine receptor 2A, sequence (P14842 whole entry): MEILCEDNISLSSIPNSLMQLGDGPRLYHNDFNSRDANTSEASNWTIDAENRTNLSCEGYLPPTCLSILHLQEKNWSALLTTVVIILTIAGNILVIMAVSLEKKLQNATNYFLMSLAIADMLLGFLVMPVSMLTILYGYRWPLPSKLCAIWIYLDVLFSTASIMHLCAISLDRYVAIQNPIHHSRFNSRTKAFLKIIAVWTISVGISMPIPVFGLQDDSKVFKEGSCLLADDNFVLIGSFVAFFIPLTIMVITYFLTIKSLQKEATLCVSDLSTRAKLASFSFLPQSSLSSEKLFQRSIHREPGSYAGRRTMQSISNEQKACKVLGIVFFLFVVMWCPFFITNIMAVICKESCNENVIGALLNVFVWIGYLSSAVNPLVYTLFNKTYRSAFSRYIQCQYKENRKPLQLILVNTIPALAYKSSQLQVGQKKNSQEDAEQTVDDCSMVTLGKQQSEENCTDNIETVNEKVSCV

With `c1ccc(C2Oc3ccccc3OC2COCCCN2CCC(c3nc4ccccc4o3)CC2)cc1` (stereo not given), in data set [1], the “antidepressant activity (active/inactive)” value is “Active”. Besides, the “Decrease in immobility time” value in data set [2] is “Active”. Moreover, the Ki in data set [3] turned out to be 51 nM; in data set [4] it was 4.1 nM.
With `CN(C)CCCN1c2ccccc2CCc2ccccc21` [IMIPRAMINE], in data set [5], the Activity worked out at 1248 cm.
Take `c1ccc(C2Oc3ccccc3OC2COCCCCN2CCC(c3nc4ccccc4s3)CC2)cc1` (stereo not given): the “antidepressant activity (active/inactive)” value in data set [1] was “Active”. Moreover, the “Decrease in immobility time” value in data set [2] was “Active”. For the same compound, the Ki is 31 nM in data set [3] and 24 nM in data set [4].
As for `c1ccc(C2Oc3ccccc3OC2COCCCCCN2CCC(c3nc4ccccc4s3)CC2)cc1` (stereo not given), the values for the Ki in data set [3] and in data set [4] were 131 nM and 148 nM, respectively.
For `O=C(NCCCN1CCC(c2nc3ccccc3s2)CC1)C1COc2ccccc2O1` (stereo not given), the “antidepressant activity (active/inactive)” value in data set [1] is “Active”. In addition, the “Decrease in immobility time” value in data set [2] is “Active”. The Ki turned out to be 85 nM in data set [3] and 90 nM in data set [4].
With `CC1Oc2ccccc2OC1COCCCN1CCC(c2nc3ccccc3s2)CC1` (stereo not given), the Ki in data set [3] amounted to 103 nM; in data set [4] it was 131 nM.
Consider `CC1Oc2ccccc2OC1COCCCN1CCC(c2nc3ccccc3o2)CC1` (stereo not given), for which the Ki in data set [3] turned out to be 152 nM; in data set [4], 8.2 nM.
`c1ccc2c(c1)OCC(COCCCN1CCC(c3nc4ccccc4o3)CC1)O2` (stereo not given): the values for the Ki in data set [3] and in data set [4] were 120 nM and 30 nM, respectively.
`c1ccc2c(c1)OCC(COCCCN1CCC(c3nc4ccccc4s3)CC1)O2` (stereo not given): the Ki in data set [3] came to 92 nM; in data set [4], 28 nM.
`c1ccc(C2Oc3ccccc3OC2COCCCCN2CCC(c3nc4ccccc4o3)CC2)cc1` (stereo not given): the “antidepressant activity (active/inactive)” value in data set [1] is “Active”. Besides, in data set [2], the “Decrease in immobility time” value is “Active”. In addition, the inhibition constant Ki worked out at 17 nM in data set [3] and 0.71 nM in data set [4]. Also, the Activity is 1150 cm in data set [6], 1114 cm in data set [7] and 1180 cm in data set [5]. In addition, the ED50 in data set [8] worked out at 39 mg/kg.
Take `O=C(NCCN1CCC(c2nc3ccccc3o2)CC1)C1COc2ccccc2O1` (stereo not given): the Ki was determined as 76 nM in data set [3] and 87 nM in data set [4].
On to `c1ccc(C2Oc3ccccc3OC2COCCCCCN2CCC(c3nc4ccccc4o3)CC2)cc1` (stereo not given), for which the Ki was 106 nM in data set [3] and 0.74 nM in data set [4].
Consider `c1ccc(C2Oc3ccccc3OC2COCCCN2CCC(c3nc4ccccc4s3)CC2)cc1` (stereo not given), for which the “antidepressant activity (active/inactive)” value in data set [1] is “Active”. Also, the “Decrease in immobility time” value in data set [2] is “Active”. The Ki in data set [3] came to 134 nM; in data set [4], 19 nM.
As to `O=C(NCCCN1CCC(c2nc3ccccc3o2)CC1)C1COc2ccccc2O1` (stereo not given), the “antidepressant activity (active/inactive)” value in data set [1] was “Active”. The “Decrease in immobility time” value in data set [2] is “Active”. Further, the values for the Ki in data set [3] and in data set [4] were 84 nM and 88 nM, respectively.
For `O=C(NCCN1CCC(c2nc3ccccc3s2)CC1)C1COc2ccccc2O1` (stereo not given), the Ki in data set [3] is 94 nM; in data set [4] it was 113 nM.
